# In ChEMBL document CHEMBL4325827, “Bifidenone: Structure-Activity Relationship and Advanced Preclinical Candidate” (J Med Chem, 2018):
# Tests used:
# SF-295 = experiment: Antiproliferative activity against taxane-resistant human SF295 cells after 72 hrs by CellTiter 96 aqueous nonradioactive cell proliferation assay; type: functional, cell-based; settings: SF-295, 72 h
# Procedure, shortened: (§1)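 Antiproliferation in cultured tumour cells, at least 3 replicate wells per concentration per experiment. NCI-H460 came from ATCC. M14, NCI/ADR-RES, OVCAR-4, HCT-15, ACHN and SF-295 came from the National Cancer Institute. IC50 reported from single experiments where no SD is given.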
# NCI-H460 [1] = experiment: Antitumor activity against human NCI-H460 cells xenografted in Crl:NU(NCr)-Foxn1 nu mouse assessed as tumor growth inhibition at 40 mg/kg, ip qd administered for 3 consecutive days followed by 2 days of rest for 3 cycles relative to control; type: functional; settings: 48 h, read-out: TGI
# Procedure, shortened: (§2)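 Female athymic nude mice bearing subcutaneous xenografts, started from cultured cells (NCI-H460, Calu-6, NCI-H69, LOX-IMVI) or from serially passaged tumour fragments (NCI-H522). Mice were grouped into vehicle and treatment arms at tumour volumes of about 75-200 mm3. Dosing was ip at 5-10 mL/kg in 22% ethanol, 38% PEG400, 40% 20 mM Na citrate pH 5.0. Caliper volumes were taken as (length × width2)/2. Treated and control delta weights were median tumour weight minus staging-day median.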
# [2] = Toxicity in Crl:NU(NCr)-Foxn1 nu mouse xenografted with human Calu6 cells assessed as maximum body weight loss at 60 mg/kg, ip qd administered for 3 consecutive days followed by 2 days of rest for 4 cycles measured after 2 days post dose relative to control; type: organism-based; settings: in vivo, 48 h; procedure, shortened: as §2
# NCI-H460 [3] = experiment: Antitumor activity against human NCI-H460 cells xenografted in Crl:NU(NCr)-Foxn1 nu mouse assessed as tumor growth inhibition at 60 mg/kg, ip qd administered for 3 consecutive days followed by 2 days of rest for 3 cycles relative to control; type: functional; settings: 48 h, read-out: TGI; procedure, shortened: as §2
# [4] = Toxicity in Crl:NU(NCr)-Foxn1 nu mouse xenografted with human Calu6 cells assessed as maximum body weight loss at 50 mg/kg, ip qd administered for 3 consecutive days followed by 2 days of rest for 4 cycles measured after 17 days post dose relative to control; type: organism-based; settings: in vivo, 408 h; procedure, shortened: as §2
# OVCAR-4 = experiment: Potency index, ratio of paclitaxel IC50 to compound IC50 for taxane-resistant human OVCAR4 cells after 72 hrs by CellTiter 96 aqueous nonradioactive cell proliferation assay; type: functional
# NCI/ADR-RES = experiment: Antiproliferative activity against taxane-resistant human NCI/ADR-RES cells after 72 hrs by CellTiter 96 aqueous nonradioactive cell proliferation assay; type: functional, cell-based; procedure, shortened: as §1
# [5] = Toxicity in Crl:NU(NCr)-Foxn1 nu mouse xenografted with human […] cells assessed as maximum body weight loss at 50 mg/kg, ip qd administered for 3 consecutive days followed by 2 days of rest for 3 cycles measured after 7 days post dose relative to control; type: organism-based; settings: in vivo, 168 h; procedure, shortened: as §2
structure (smiles),measurement,setting,value
C=CC[C@H]1C[C@]2([C@H](C)Cc3cc(O)c(OC)cc3F)OCOC2=CC1=O,IC50,SF-295,9.6 nM
same,inhibition in vivo at 40 mg/kg,NCI-H460 [1],71%
same,Activity,[2],2%
same,inhibition in vivo at 60 mg/kg,NCI-H460 [3],67%
same,Activity,[4],4%
same,Ratio IC50,OVCAR-4,>75
same,IC50,NCI/ADR-RES,9 nM
same,Activity,[5],8%
